Test results taken from ChEMBL document CHEMBL1649319, “In vitro antifungal activities of isavuconazole and comparators against rare yeast pathogens” (2010).
Converted amounts (≈) assume the structure as drawn.

How the values were obtained:
Type in all cases: functional
[1] = Antifungal activity against Trichosporon jirovecii after 48 hrs by Etest; settings: Cutaneotrichosporon jirovecii
Outline: (§1)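 Etest on 2% glucose-RPMI agar. Yeast suspensions were swabbed across the plates and strips applied, then incubated at 35°C for 48 h. MIC was the lowest concentration where the elliptical inhibition zone border met the strip scale. Each reading was raised to the next 2-fold dilution on the CLSI scale and converted to log2. Isolates were revived from −70°C stocks on potato dextrose or Sabouraud agar.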

Magnusiomyces capitatus [2] = test: Antifungal activity against Dipodascus capitatus after 48 hrs by Etest; outline: as §1
Rhodotorula mucilaginosa [3] = test: Antifungal activity against Rhodotorula mucilaginosa after 7 days by broth microdilution method; settings: 168 h
Magnusiomyces capitatus [4] = test: Antifungal activity against Dipodascus capitatus after 4 days by Etest; settings: 96 h
Magnusiomyces capitatus [5] = test: Antifungal activity against Dipodascus capitatus after 3 days by broth microdilution method; settings: 72 h
[6] = Antifungal activity against Trichosporon domesticum after 48 hrs by Etest; settings: Apiotrichum domesticum; outline: as §1
[7] = test system: Cutaneotrichosporon mucoides; test: Antifungal activity against Trichosporon mucoides after 48 hrs by broth microdilution method
Outline: (§2)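 CLSI M27-A3 broth microdilution. Isolates were identified by ITS1-5.8S-ITS2 sequencing, kept at −70°C in sterile water, and revived on potato dextrose or Sabouraud agar. Drug ranges in wells were 0.015–16 or 0.125–128 μg/ml, depending on the agent. Plates were incubated at 35°C and MICs read visually at 48 h. QC strains were C. krusei ATCC 6258 and C. parapsilosis ATCC 22019.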

Trichosporon inkin [8] = test: Antifungal activity against Trichosporon inkin after 48 hrs by Etest; outline: as §1
Magnusiomyces capitatus [9] = test: Antifungal activity against Dipodascus capitatus after 48 hrs by broth microdilution method; outline: as §2
Saccharomyces cerevisiae [10] = test: Antifungal activity against Saccharomyces cerevisiae after 48 hrs by Etest; outline: as §1
Saccharomyces cerevisiae [11] = test: Antifungal activity against Saccharomyces cerevisiae after 5 days by broth microdilution method; settings: 120 h
Rhodotorula mucilaginosa [12] = test: Antifungal activity against Rhodotorula mucilaginosa after 48 hrs by broth microdilution method; outline: as §2
[13] = test system: Cutaneotrichosporon mucoides; test: Antifungal activity against Trichosporon mucoides assessed as percent susceptible/dose-dependent isolates after 48 hrs by broth microdilution method
Outline: (§3)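 Broth microdilution MICs (CLSI, 35°C, visual read at 48 h) were sorted into categories using CLSI M27-A3 triazole breakpoints. Susceptible was ≤1 or ≤8 μg/ml, SDD was 2 or 16–32 μg/ml, and resistant was ≥4 or ≥64 μg/ml, depending on the agent. Each category is the percentage of isolates falling in it.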

[14] = Antifungal activity against Trichosporon domesticum after 48 hrs by broth microdilution method; settings: Apiotrichum domesticum; outline: as §2
Rhodotorula mucilaginosa [15] = test: Antifungal activity against Rhodotorula mucilaginosa after 48 hrs by Etest; outline: as §1
[16] = test system: Cutaneotrichosporon mucoides; test: Antifungal activity against Trichosporon mucoides assessed as percent susceptible isolates after 48 hrs by broth microdilution method; outline: as §3
[17] = Antifungal activity against Trichosporon jirovecii after 48 hrs by broth microdilution method; settings: Cutaneotrichosporon jirovecii; outline: as §2
Trichosporon [18] = test: Antifungal activity against Trichosporon sp. after 3 days by broth microdilution method; settings: 72 h
Trichosporon asahii [19] = test: Antifungal activity against Trichosporon asahii after 48 hrs by Etest; outline: as §1
Trichosporon asahii [20] = test: Antifungal activity against Trichosporon asahii after 48 hrs by broth microdilution method; outline: as §2
Trichosporon [21] = test: Antifungal activity against Trichosporon sp. after 4 days by Etest; settings: 96 h
Trichosporon inkin [22] = test: Antifungal activity against Trichosporon inkin after 48 hrs by broth microdilution method; outline: as §2
Rhodotorula mucilaginosa [23] = test: Antifungal activity against Rhodotorula mucilaginosa after 7 days by Etest; settings: 168 h
Saccharomyces cerevisiae [24] = test: Antifungal activity against Saccharomyces cerevisiae after 48 hrs by broth microdilution method; outline: as §2
[25] = test system: Cutaneotrichosporon mucoides; test: Antifungal activity against Trichosporon mucoides after 48 hrs by Etest; outline: as §1

CC[C@@H]([C@H](C)O)n1ncn(-c2ccc(N3CCN(c4ccc(OC[C@@H]5CO[C@@](Cn6cncn6)(c6ccc(F)cc6F)C5)cc4)CC3)cc2)c1=O [POSACONAZOLE]
MIC50 [1]: 0.125 µg/mL (≈ 0.178 µM) | MIC90 [1]: 0.5 µg/mL (≈ 0.713 µM) | MIC50 (Magnusiomyces capitatus [2]): 0.06 µg/mL (≈ 0.0856 µM) | MIC90 (Magnusiomyces capitatus [2]): 0.5 µg/mL (≈ 0.713 µM) | MIC50 (Rhodotorula mucilaginosa [3]): 1 µg/mL (≈ 1.43 µM) | MIC90 (Rhodotorula mucilaginosa [3]): 8 µg/mL (≈ 11.4 µM) | MIC50 (Magnusiomyces capitatus [4]): 0.06 µg/mL (≈ 0.0856 µM) | MIC90 (Magnusiomyces capitatus [4]): 0.5 µg/mL (≈ 0.713 µM) | MIC50 (Magnusiomyces capitatus [5]): 0.125 µg/mL (≈ 0.178 µM) | MIC90 (Magnusiomyces capitatus [5]): 0.5 µg/mL (≈ 0.713 µM) | MIC50 [6]: 0.125 µg/mL (≈ 0.178 µM) | MIC90 [6]: 0.5 µg/mL (≈ 0.713 µM) | MIC50 [7]: 0.125 µg/mL (≈ 0.178 µM) | MIC90 [7]: 0.25 µg/mL (≈ 0.357 µM) | MIC50 (Trichosporon inkin [8]): 0.125 µg/mL (≈ 0.178 µM) | MIC90 (Trichosporon inkin [8]): 0.5 µg/mL (≈ 0.713 µM) | MIC50 (Magnusiomyces capitatus [9]): 0.125 µg/mL (≈ 0.178 µM) | MIC90 (Magnusiomyces capitatus [9]): 0.5 µg/mL (≈ 0.713 µM) | MIC50 (Saccharomyces cerevisiae [10]): 2 µg/mL (≈ 2.85 µM) | MIC90 (Saccharomyces cerevisiae [10]): > 16 µg/mL | MIC50 (Saccharomyces cerevisiae [11]): 1 µg/mL (≈ 1.43 µM) | MIC90 (Saccharomyces cerevisiae [11]): 2 µg/mL (≈ 2.85 µM) | MIC50 (Rhodotorula mucilaginosa [12]): 1 µg/mL (≈ 1.43 µM) | MIC90 (Rhodotorula mucilaginosa [12]): 8 µg/mL (≈ 11.4 µM) | MIC50 [13]: 0.125 µg/mL (≈ 0.178 µM) | MIC90 [13]: 0.25 µg/mL (≈ 0.357 µM) | MIC50 [14]: 0.125 µg/mL (≈ 0.178 µM) | MIC90 [14]: 0.25 µg/mL (≈ 0.357 µM) | MIC (Rhodotorula mucilaginosa [15]): > 16 µg/mL | MIC50 (Rhodotorula mucilaginosa [15]): > 16 µg/mL | MIC90 (Rhodotorula mucilaginosa [15]): > 16 µg/mL | MIC50 [16]: 0.125 µg/mL (≈ 0.178 µM) | MIC90 [16]: 0.25 µg/mL (≈ 0.357 µM) | MIC50 [17]: 0.125 µg/mL (≈ 0.178 µM) | MIC90 [17]: 0.25 µg/mL (≈ 0.357 µM) | MIC50 (Trichosporon [18]): 0.125 µg/mL (≈ 0.178 µM) | MIC90 (Trichosporon [18]): 0.25 µg/mL (≈ 0.357 µM) | MIC50 (Trichosporon asahii [19]): 0.125 µg/mL (≈ 0.178 µM) | MIC90 (Trichosporon asahii [19]): 0.5 µg/mL (≈ 0.713 µM) | MIC50 (Trichosporon asahii [20]): 0.125 µg/mL (≈ 0.178 µM) | MIC90 (Trichosporon asahii [20]): 0.25 µg/mL (≈ 0.357 µM) | MIC50 (Trichosporon [21]): 0.125 µg/mL (≈ 0.178 µM) | MIC90 (Trichosporon [21]): 0.5 µg/mL (≈ 0.713 µM) | MIC50 (Trichosporon inkin [22]): 0.125 µg/mL (≈ 0.178 µM) | MIC90 (Trichosporon inkin [22]): 0.25 µg/mL (≈ 0.357 µM) | MIC (Rhodotorula mucilaginosa [23]): > 16 µg/mL | MIC50 (Rhodotorula mucilaginosa [23]): > 16 µg/mL | MIC90 (Rhodotorula mucilaginosa [23]): > 16 µg/mL | MIC50 (Saccharomyces cerevisiae [24]): 1 µg/mL (≈ 1.43 µM) | MIC90 (Saccharomyces cerevisiae [24]): 2 µg/mL (≈ 2.85 µM) | MIC50 [25]: 0.125 µg/mL (≈ 0.178 µM) | MIC90 [25]: 0.5 µg/mL (≈ 0.713 µM)

C[C@@H](c1nc(-c2ccc(C#N)cc2)cs1)[C@](O)(Cn1cncn1)c1cc(F)ccc1F [ISAVUCONAZOLE]
MIC50 [1]: 0.06 µg/mL (≈ 0.137 µM) | MIC90 [1]: 0.125 µg/mL (≈ 0.286 µM) | MIC50 (Magnusiomyces capitatus [2]): 0.125 µg/mL (≈ 0.286 µM) | MIC90 (Magnusiomyces capitatus [2]): 1 µg/mL (≈ 2.29 µM) | MIC50 (Rhodotorula mucilaginosa [3]): 0.5 µg/mL (≈ 1.14 µM) | MIC90 (Rhodotorula mucilaginosa [3]): 2 µg/mL (≈ 4.57 µM) | MIC50 (Magnusiomyces capitatus [4]): 0.125 µg/mL (≈ 0.286 µM) | MIC90 (Magnusiomyces capitatus [4]): 1 µg/mL (≈ 2.29 µM) | MIC50 (Magnusiomyces capitatus [5]): 0.06 µg/mL (≈ 0.137 µM) | MIC90 (Magnusiomyces capitatus [5]): 0.5 µg/mL (≈ 1.14 µM) | MIC50 [6]: 0.06 µg/mL (≈ 0.137 µM) | MIC90 [6]: 0.125 µg/mL (≈ 0.286 µM) | MIC50 [7]: 0.06 µg/mL (≈ 0.137 µM) | MIC90 [7]: 0.5 µg/mL (≈ 1.14 µM) | MIC50 (Trichosporon inkin [8]): 0.06 µg/mL (≈ 0.137 µM) | MIC90 (Trichosporon inkin [8]): 0.125 µg/mL (≈ 0.286 µM) | MIC50 (Magnusiomyces capitatus [9]): 0.06 µg/mL (≈ 0.137 µM) | MIC90 (Magnusiomyces capitatus [9]): 0.5 µg/mL (≈ 1.14 µM) | MIC50 (Saccharomyces cerevisiae [10]): 0.125 µg/mL (≈ 0.286 µM) | MIC90 (Saccharomyces cerevisiae [10]): 0.5 µg/mL (≈ 1.14 µM) | MIC50 (Saccharomyces cerevisiae [11]): 0.03 µg/mL (≈ 0.0686 µM) | MIC90 (Saccharomyces cerevisiae [11]): 0.5 µg/mL (≈ 1.14 µM) | MIC50 (Rhodotorula mucilaginosa [12]): 0.5 µg/mL (≈ 1.14 µM) | MIC90 (Rhodotorula mucilaginosa [12]): 2 µg/mL (≈ 4.57 µM) | MIC50 [13]: 0.06 µg/mL (≈ 0.137 µM) | MIC90 [13]: 0.5 µg/mL (≈ 1.14 µM) | MIC50 [14]: 0.06 µg/mL (≈ 0.137 µM) | MIC90 [14]: 0.5 µg/mL (≈ 1.14 µM) | MIC50 (Rhodotorula mucilaginosa [15]): 1 µg/mL (≈ 2.29 µM) | MIC90 (Rhodotorula mucilaginosa [15]): 4 µg/mL (≈ 9.14 µM) | MIC50 [16]: 0.06 µg/mL (≈ 0.137 µM) | MIC90 [16]: 0.5 µg/mL (≈ 1.14 µM) | MIC50 [17]: 0.06 µg/mL (≈ 0.137 µM) | MIC90 [17]: 0.5 µg/mL (≈ 1.14 µM) | MIC50 (Trichosporon [18]): 0.06 µg/mL (≈ 0.137 µM) | MIC90 (Trichosporon [18]): 0.5 µg/mL (≈ 1.14 µM) | MIC50 (Trichosporon asahii [19]): 0.06 µg/mL (≈ 0.137 µM) | MIC90 (Trichosporon asahii [19]): 0.125 µg/mL (≈ 0.286 µM) | MIC50 (Trichosporon asahii [20]): 0.06 µg/mL (≈ 0.137 µM) | MIC90 (Trichosporon asahii [20]): 0.5 µg/mL (≈ 1.14 µM) | MIC50 (Trichosporon [21]): 0.06 µg/mL (≈ 0.137 µM) | MIC90 (Trichosporon [21]): 0.125 µg/mL (≈ 0.286 µM) | MIC50 (Trichosporon inkin [22]): 0.06 µg/mL (≈ 0.137 µM) | MIC90 (Trichosporon inkin [22]): 0.5 µg/mL (≈ 1.14 µM) | MIC50 (Rhodotorula mucilaginosa [23]): 1 µg/mL (≈ 2.29 µM) | MIC90 (Rhodotorula mucilaginosa [23]): 4 µg/mL (≈ 9.14 µM) | MIC50 (Saccharomyces cerevisiae [24]): 0.03 µg/mL (≈ 0.0686 µM) | MIC90 (Saccharomyces cerevisiae [24]): 0.5 µg/mL (≈ 1.14 µM) | MIC50 [25]: 0.06 µg/mL (≈ 0.137 µM) | MIC90 [25]: 0.125 µg/mL (≈ 0.286 µM)
